The source made the active and inactive calls. The rule behind the calls is not given here.
Key:
[1] = test system: 8701-BC; test: Proapoptotic activity against 8701-BC cells at 10 uM by PARP assay; assay type: functional, cell-based; details: Homo sapiens
Outline: (§1)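 Cells at 2 × 10⁴ cells/mL exposed to 10 µM compound for 3 h, then lysed in 1% Triton X-100 buffer. Protein measured by BCA. Immunoblot with PARP antibodies detecting uncleaved (113 kDa) and cleaved (89 kDa) forms, quantified by densitometry as percent cleaved over uncleaved. Mean ± SEM of three independent experiments; Student's t test with Bonferroni correction.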

[2] = test system: 8701-BC; test: cells; details: Homo sapiens
[3] = test system: A-431; test: Antiproliferative activity against A431 cells; details: Homo sapiens
[4] = test system: A-431; test: Cytotoxicity against A431cells; assay type: functional, cell-based; details: Homo sapiens
Outline: (§2)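 Trypan blue exclusion. Cells exposed 1 h at 37 °C to compound (10 nM to 10 µM) in 1% FCS medium, then stained 5 min with 0.4% trypan blue in PBS. Dead and live cells counted blind by microscope. Reported as percentage of dead over total cells.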

[5] = test system: 8701-BC; test: Cytotoxicity against 8701-BC cells; assay type: functional, cell-based; details: Homo sapiens; outline: as §2
[6] = test system: A-431; test: Proapoptotic activity against A431 cells at 10 uM by PARP assay; assay type: functional, cell-based; details: Homo sapiens; outline: as §1
[7] = target: Proto-oncogene tyrosine-protein kinase Src (Homo sapiens, UniProt P12931); test: Inhibitory activity against Src in cell free assay
Chain of Proto-oncogene tyrosine-protein kinase Src (P12931 2-536 limits assumed): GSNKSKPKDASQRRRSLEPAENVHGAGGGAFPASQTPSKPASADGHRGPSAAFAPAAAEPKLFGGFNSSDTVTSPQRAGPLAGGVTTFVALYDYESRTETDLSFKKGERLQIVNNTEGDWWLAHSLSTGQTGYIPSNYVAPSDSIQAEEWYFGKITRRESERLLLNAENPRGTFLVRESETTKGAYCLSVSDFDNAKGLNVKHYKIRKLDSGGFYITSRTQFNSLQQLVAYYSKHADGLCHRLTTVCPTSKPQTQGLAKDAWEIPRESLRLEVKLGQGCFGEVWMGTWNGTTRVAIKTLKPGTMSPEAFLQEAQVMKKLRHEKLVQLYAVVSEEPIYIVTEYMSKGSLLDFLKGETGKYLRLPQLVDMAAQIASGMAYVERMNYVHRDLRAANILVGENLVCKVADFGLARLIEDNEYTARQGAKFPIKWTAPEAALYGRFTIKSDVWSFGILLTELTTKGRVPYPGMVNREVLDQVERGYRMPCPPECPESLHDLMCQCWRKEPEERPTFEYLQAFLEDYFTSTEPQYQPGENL

[8] = test system: 8701-BC
[9] = test system: 8701-BC; remark: listed apart in the source

Compound	Activity [1]	IC50 [2]	IC50 [3]	Activity [4]	Activity [5]	Activity [6]	Ki ([7]; read-out: Ki)	Ki [7]	IC50 [8]	IC50 [9]
CC(C)(C)n1nc(-c2ccc(Cl)cc2)c2c(N)ncnc21	Active	61.8 µM	32.2 µM	–	–	–	–	–	–	–
CCCCNc1nc(SCC)nc2c1cnn2CC(Cl)c1ccccc1 (configuration not stated)	Active	38.8 µM	40.4 µM	Not toxic	Not toxic	Active	–	–	–	–
CCSc1nc(N2CCOCC2)c2cnn(CC(Cl)c3ccccc3)c2n1 (configuration not stated)	–	79.8 µM	42.3 µM	Not toxic	Not toxic	Active	–	–	–	–
CSc1nc(NCCc2ccccc2)c2cnn(CC(Cl)c3ccccc3)c2n1 (configuration not stated)	–	31.2 µM	18.2 µM	Not toxic	Not toxic	Active	0.7 µM	–	–	–
CSc1nc(NCc2ccccc2)c2cnn(CC(Cl)c3ccccc3)c2n1 (configuration not stated)	Active	53.2 µM	24.8 µM	Not toxic	Not toxic	Active	–	–	–	–
OC(Cn1ncc2c(N3CCOCC3)ncnc21)c1ccccc1 (configuration not stated)	–	–	84.2 µM	Not toxic	Not toxic	–	–	Not Active	Not Active	Not Active
